Where a SMILES comes first, the peptide text is derived from it. [ ]: non-standard residue; d: D form. Sar = CNCC(=O)O
Columns and labels:
PEPT1 [1] = molecular target: T1, PEPT1 (Homo sapiens, UniProt P46059); assay: [3H]Gly-Sar uptake inhibition in Capan-2 cells; type: cell-based
T1 sequence (P46059 1-708): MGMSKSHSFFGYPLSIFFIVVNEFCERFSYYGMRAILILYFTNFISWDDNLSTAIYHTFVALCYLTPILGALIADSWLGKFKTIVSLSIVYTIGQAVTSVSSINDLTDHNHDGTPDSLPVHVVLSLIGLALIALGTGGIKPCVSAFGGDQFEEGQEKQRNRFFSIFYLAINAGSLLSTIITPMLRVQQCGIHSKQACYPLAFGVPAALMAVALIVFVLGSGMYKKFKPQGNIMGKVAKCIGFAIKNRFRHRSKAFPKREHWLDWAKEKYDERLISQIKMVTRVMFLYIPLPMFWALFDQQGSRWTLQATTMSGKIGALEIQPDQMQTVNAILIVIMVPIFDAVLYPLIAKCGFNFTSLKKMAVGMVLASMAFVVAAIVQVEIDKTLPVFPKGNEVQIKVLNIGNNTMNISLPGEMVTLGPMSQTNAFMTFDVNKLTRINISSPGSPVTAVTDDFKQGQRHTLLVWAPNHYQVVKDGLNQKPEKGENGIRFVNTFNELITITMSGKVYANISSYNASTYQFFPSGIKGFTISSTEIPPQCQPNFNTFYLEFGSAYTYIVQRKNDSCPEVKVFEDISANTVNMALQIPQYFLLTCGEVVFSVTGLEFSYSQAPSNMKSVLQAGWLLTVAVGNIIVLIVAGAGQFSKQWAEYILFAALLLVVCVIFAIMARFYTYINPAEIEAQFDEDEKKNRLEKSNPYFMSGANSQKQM

Caco-2 cell homogenates = assay: Enzymatic stability in Caco-2 cell homogenate; type: in vitro ADME, human; conditions: 500 μg/mL protein, 37 °C, mean ± SD, n = 3
thymidine phosphorylase = molecular target: T2, thymidine phosphorylase (Homo sapiens, UniProt P19971); assay: Resistance to metabolism by thymidine phosphorylase; type: in vitro ADME; conditions: 200 μM substrate, TP 2.0 ng/μL, phosphate buffer pH 7.0, 37 °C; mean ± SD, n = 3
T2 sequence (P19971 11-482): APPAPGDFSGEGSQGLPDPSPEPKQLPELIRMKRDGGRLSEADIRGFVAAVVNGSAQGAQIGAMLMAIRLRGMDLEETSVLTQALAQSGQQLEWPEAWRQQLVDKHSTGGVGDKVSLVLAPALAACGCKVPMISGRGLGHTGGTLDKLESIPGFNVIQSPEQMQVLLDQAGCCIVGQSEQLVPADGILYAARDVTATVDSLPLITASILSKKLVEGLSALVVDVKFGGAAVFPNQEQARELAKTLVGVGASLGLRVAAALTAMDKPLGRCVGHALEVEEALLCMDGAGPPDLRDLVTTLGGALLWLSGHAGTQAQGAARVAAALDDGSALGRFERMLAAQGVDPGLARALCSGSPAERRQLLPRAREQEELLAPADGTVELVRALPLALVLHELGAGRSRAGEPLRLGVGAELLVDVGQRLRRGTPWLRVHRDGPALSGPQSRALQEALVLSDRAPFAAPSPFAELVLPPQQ

PEPT1 [2] = molecular target: T1, PEPT1; assay: [3H]Gly-Sar uptake inhibition in AsPC-1 cells; type: cell-based
AsPC-1 cell homogenates = assay: Enzymatic stability in AsPC-1 cell homogenate; type: in vitro ADME, human; conditions: 500 μg/mL protein, 37 °C, mean ± SD, n = 3
Chemical stability = type: physicochemical; conditions: pH 7.4 phosphate buffer, 37 °C; mean ± SD, n = 3
[3] = Stability in human plasma; type: in vitro ADME; conditions: undiluted human plasma, 37 °C; mean ± SD, n = 3
PEPT1 [4] = molecular target: T1, PEPT1; assay: [3H]Gly-Sar uptake inhibition in Caco-2 cells; type: cell-based
Capan-2 cell homogenates = assay: Enzymatic stability in Capan-2 cell homogenate; type: in vitro ADME, human; conditions: 500 μg/mL protein, 37 °C, mean ± SD, n = 3
Capan-2 cell monolayers = assay: Apical-to-basolateral permeability across Capan-2 monolayers; type: in vitro ADME, human; conditions: 1 mM verapamil (efflux pump inhibitor); data not shown
Capan-2 cells = assay: Cell proliferation; type: cell-based; conditions: Homo sapiens, Capan-2, pH 6, read-out: GI50 Capan-2
Method in brief: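 Capan-2 cells (passages 50-54) in antibiotic-free RPMI-1640 plus 10% FBS were plated at 125,000 per well and allowed 24 h to attach. After a rinse with pH 6.0 uptake buffer, they received test compound in the same buffer (twofold series, 4 to 0.25 mmol/L; buffer-only wells as 100% viability) for 4 h at 37 °C. Two washes and 24 h recovery in medium followed.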

AsPC-1 cells = assay: Cell proliferation; type: cell-based; conditions: Homo sapiens, ASPC1, pH 6, read-out: GI50 AsPC-1
Method in brief: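 AsPC-1 cells (passages 63-65) were grown antibiotic-free in RPMI-1640 with 10% FBS, seeded at 125,000 cells/well and left 24 h. They were washed with pH 6.0 uptake buffer and exposed 2 h at 37 °C to test compound (2-fold dilutions, 4 to 0.25 mmol/L, in that buffer); buffer alone served as 100% viability. Cells were washed twice and recovered 24 h in medium.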

[5] = Apical-to-basolateral permeability across Caco-2 monolayers; type: in vitro ADME; conditions: human
[6] = read-out: IC50 [3H]Gly-Sar uptake inhibition Capan-2, Capan-2 cells, 10 μmol/L Gly-Sar, 30 min, mean ± SD, n = 3
[7] = read-out: IC50 [3H]Gly-Sar uptake inhibition AsPC-1, AsPC-1 cells, 10 μmol/L Gly-Sar, 30 min, mean ± SD, n = 3
[8] = read-out: IC50 [3H]Gly-Sar uptake inhibition Caco-2, Caco-2 cells, 10 μmol/L Gly-Sar, 30 min, mean ± SD, n = 3

Molecule	IC50 (PEPT1 [1]; [6]) [µM]	t1/2 cell homogenates Caco-2 (Caco-2 cell homogenates) [min]	t1/2 in the presence of thymidine phosphorylase (thymidine phosphorylase) [min]	IC50 (PEPT1 [2]; [7]) [µM]	t1/2 cell homogenates AsPC-1 (AsPC-1 cell homogenates) [min]	t1/2 buffer pH 7.4 (Chemical stability) [min]	t1/2 human plasma [3] [min]	IC50 (PEPT1 [4]; [8]) [µM]	t1/2 cell homogenates Capan-2 (Capan-2 cell homogenates) [min]	effect of verapamil on permeability in Capan-2 cells (Capan-2 cell monolayers)	IC50 (PEPT1 [1]) [µM]	GI50 (Capan-2 cells) [µM]	IC50 (PEPT1 [2]) [µM]	GI50 (AsPC-1 cells) [µM]	IC50 (PEPT1 [4]) [µM]	Papp at 2 h, 0.1 mM [5] [×10⁻⁶ cm/s]
5′-L-Valyl-L-phenylalanyl-floxuridine	460 ± 20	57.6 ± 9.3	>500	1030 ± 80	51.6 ± 4.2	104.7 ± 7.0	76.0 ± 14.1	2880 ± 10	56.2 ± 12.8							
NCC(=O)OC[C@H]1O[C@@H](n2cc(F)c(=O)[nH]c2=O)C[C@@H]1O [5′-L-glycyl-floxuridine]	2790 ± 80	24.1 ± 2.0	250 ± 54	2710 ± 530	27.6 ± 5.8	85.5 ± 3.2	72.1 ± 15.0	2280 ± 590	49.7 ± 5.6							
CC[C@H](C)[C@H](N)C(=O)NCC(=O)OC[C@H]1O[C@@H](n2cc(F)c(=O)[nH]c2=O)C[C@@H]1O [5′-L-isoleucyl-L-glycyl-floxuridine, 5′-L-Isoleucyl-L-glycyl-floxuridine]	440 ± 20	20.5 ± 1.1	223 ± 54	290	25.1 ± 5.8	33.5 ± 2.4	9.5 ± 0.5	390 ± 10	18.7 ± 1.4							
CC[C@H](C)[C@H](N)C(=O)OC[C@H]1O[C@@H](n2cc(F)c(=O)[nH]c2=O)C[C@@H]1O [5′-L-isoleucyl-floxuridine]	2380 ± 120	192.3 ± 31.8	>500	4120 ± 1750	198.0 ± 70.2	1194.5 ± 660.6	271.4 ± 3.2	720 ± 30	139.9 ± 15.3							
CC(C)C[C@H](N)C(=O)NCC(=O)OC[C@H]1O[C@@H](n2cc(F)c(=O)[nH]c2=O)C[C@@H]1O [5′-L-leucyl-L-glycyl-floxuridine, 5′-L-Leucyl-L-glycyl-floxuridine]	340 ± 10	4.1 ± 0.1	138 ± 11	510 ± 30	3.6 ± 0.8	23.2 ± 4.1	6.7 ± 0.3	3800 ± 600	3.9 ± 1.1							
CC(C)C[C@H](N)C(=O)OC[C@H]1O[C@@H](n2cc(F)c(=O)[nH]c2=O)C[C@@H]1O [5′-L-leucyl-floxuridine]	1450 ± 70	3.2 ± 0.2		2600 ± 160	2.0 ± 0.1	83.2 ± 1.7	82.4 ± 8.7	3510 ± 110	4.7 ± 2.1							
N[C@@H](Cc1ccccc1)C(=O)NCC(=O)OC[C@H]1O[C@@H](n2cc(F)c(=O)[nH]c2=O)C[C@@H]1O [5′-L-phenylalanyl-L-glycyl-floxuridine, 5′-L-Phenylalanyl-L-glycyl-floxuridine]	790 ± 20	6.3 ± 0.6	119 ± 30	880 ± 220	10.2 ± 0.3	132.1 ± 10.2	9.7 ± 0.8	780 ± 560	4.3 ± 0.9							
N[C@@H](Cc1ccccc1)C(=O)N[C@@H](Cc1ccc(O)cc1)C(=O)OC[C@H]1O[C@@H](n2cc(F)c(=O)[nH]c2=O)C[C@@H]1O [5′-L-phenylalanyl-L-tyrosyl-floxuridine, 5′-L-Phenylalanyl-L-tyrosyl-floxuridine]	1200 ± 160	103.8 ± 55.5	>500	610 ± 180	59.7 ± 1.4	233.9 ± 6.6	80.6 ± 3.7	660 ± 250	42.8 ± 0.0	not affected						
N[C@@H](Cc1ccccc1)C(=O)OC[C@H]1O[C@@H](n2cc(F)c(=O)[nH]c2=O)C[C@@H]1O [5′-L-phenylalanyl-floxuridine]	3710 ± 2130	11.1 ± 9.9	>500	1970 ± 90	11.8 ± 1.7	187.0 ± 19.0	62.8 ± 0.8	1990 ± 820	3.0 ± 0.1							
CC(C)[C@H](N)C(=O)OC[C@H]1O[C@@H](n2cc(F)c(=O)[nH]c2=O)C[C@@H]1O [5′-L-valyl-floxuridine]	2410 ± 280	9.4 ± 0.5		2910 ± 380	18.7 ± 6.7	304.0 ± 33.3	131.5 ± 54.1	1880 ± 180	5.2 ± 2.4							
O=c1[nH]c(=O)n([C@H]2C[C@H](O)[C@@H](CO)O2)cc1F [floxuridine, 5-fluoro-2′-deoxyuridine, reference compound]											16100 ± 6710	> 4000	6630 ± 1520	> 4000	8430 ± 2660	0.69 ± 0.1
NCC(=O)N1CCC[C@H]1C(=O)O [glycylproline (Gly-Pro), glycylproline] (H-Gly-Pro-OH)												29500 ± 6500				
CN(CC(=O)O)C(=O)CN [glycylsarcosine (Gly-Sar), glycylsarcosine] (H-Gly-[Sar]-OH)												25700 ± 8100				
